ChEMBL document CHEMBL4152372, “Novel autophagy modulators: Design and synthesis of (+)-epogymnolactam analogues and structure-activity relationship” (Bioorg Med Chem, 2018)
Active and inactive are the calls of the source. No cut-off for these calls is given here.

What was measured:
[1] = tested on: NIH3T3; assay: Induction of apoptosis in mouse NIH/3T3 cells assessed as cell shrinkage at 100 uM measured after 4 hrs; assay type: functional, cell-based
[2] = tested on: NIH3T3; assay: Induction of autophagy in mouse NIH/3T3 cells assessed as upregulation of p62 expression after 4 hrs by immunoblot analysis; assay type: functional, cell-based
In short: (§1)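 Mouse embryo NIH3T3 fibroblasts seeded at 3.3 × 10^5 cells/ml at 37°C, 5% CO2; after 24 h the medium was changed and compounds added in DMSO at 25, 50 or 100 μM final. Controls were DMSO vehicle and 5 μM rapamycin. After 4 h at 37°C, cells were lysed in RIPA buffer and run on SDS-PAGE. Blots were probed for LC3, p62 and actin, and band signal ratios were quantified. Mean ± SD of triplicate.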

[3] = tested on: NIH3T3; assay: Induction of autophagy in mouse NIH/3T3 cells assessed as increase in LC3-2 to actin ratio after 4 hrs by immunoblot analysis; assay type: functional, cell-based; in short: as §1
[4] = tested on: NIH3T3; assay: Induction of autophagy in mouse NIH/3T3 cells assessed as increase in LC3-2 to LC3-1 ratio after 4 hrs by immunoblot analysis; assay type: functional, cell-based; in short: as §1
[5] = tested on: NIH3T3; assay: Cytotoxicity against mouse NIH/3T3 cells assessed as reduction in cell viability at 25 to 100 uM after 4 hrs by CCK8 assay; assay type: cell-based; conditions: nih3t3, 4 h
In short: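 NIH3T3 cells counted by trypan blue exclusion, set to 0.53 × 10^4 cells/ml, and dosed at 25, 50 or 100 μM final (DMSO 0.1%). After 4 h at 37°C under CO2, CCK-8 reagent was added and incubation continued […]. Viable cells were read as OD450 against the DMSO control, mean ± SD of triplicate.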

[6] = tested on: NIH3T3; assay: Induction of apoptosis in mouse NIH/3T3 cells assessed as cell shrinkage at 50 to 100 uM measured after 4 hrs; assay type: functional, cell-based
[7] = tested on: NIH3T3; assay: Inhibition of autophagy in mouse NIH/3T3 cells assessed as decrease in LC3-2 to actin ratio after 4 hrs by immunoblot analysis; assay type: functional, cell-based
In short: (§2)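 NIH3T3 mouse embryo fibroblasts seeded at 3.3 × 10^5 cells/ml, cultured 24 h at 37°C/5% CO2, medium changed, then given compound in DMSO at final 25, 50, 100 μM for 4 h at 37°C. DMSO vehicle control; 5 μM rapamycin positive control. Cells lysed in RIPA, SDS-PAGE immunoblot for LC3, SQSTM1/p62, actin; band signals quantified as relative ratios. Mean ± SD of triplicates.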

[8] = tested on: NIH3T3; assay: Inhibition of autophagy in mouse NIH/3T3 cells assessed as decrease in LC3-2 to LC3-1 ratio after 4 hrs by immunoblot analysis; assay type: functional, cell-based; in short: as §2
[9] = tested on: NIH3T3; assay: Induction of autophagy in mouse NIH/3T3 cells assessed as upregulation of p62 expression at 25 to 100 uM after 4 hrs by immunoblot analysis; assay type: functional, cell-based; in short: as §2
[10] = tested on: NIH3T3; assay: Induction of autophagy in mouse NIH/3T3 cells assessed as increase in LC3-2 to LC3-1 ratio at 25 to 100 uM after 4 hrs by immunoblot analysis; assay type: functional, cell-based; in short: as §1
[11] = tested on: NIH3T3; assay: Induction of autophagy in mouse NIH/3T3 cells assessed as increase in LC3-2 to actin ratio at 25 to 100 uM after 4 hrs by immunoblot analysis; assay type: functional, cell-based; in short: as §1
[12] = tested on: NIH3T3; assay: Modulation of autophagy in mouse NIH/3T3 cells assessed as effect on LC3-2 to LC3-1 ratio at 25 to 100 uM after 4 hrs by immunoblot analysis; assay type: functional, cell-based; in short: as §1
[13] = tested on: NIH3T3; assay: Modulation of autophagy in mouse NIH/3T3 cells assessed as effect on LC3-2 to actin ratio at 25 to 100 uM after 4 hrs by immunoblot analysis; assay type: functional, cell-based; in short: as §1
[14] = tested on: NIH3T3; assay: Induction of autophagy in mouse NIH/3T3 cells assessed as upregulation of p62 expression after 6 hrs by immunoblot analysis; assay type: functional, cell-based
[15] = tested on: NIH3T3; assay: Modulation of autophagy in mouse NIH/3T3 cells assessed as effect on p62 expression at 25 to 100 uM after 4 hrs by immunoblot analysis; assay type: functional, cell-based; in short: as §1

Row | SMILES | Activity [5] | Activity [10] | Activity [11] | also measured
1 | CCCCCCC(=O)[C@H]1O[C@H]1C(N)=O | Toxic |  |  | Activity [1]: Active; Activity [2]: Dose-dependent effect; Activity [3]: Dose-dependent effect; Activity [4]: Dose-dependent effect
2 | CCCCCCCCC(=O)[C@H]1O[C@H]1C(N)=O | Toxic |  |  | Activity [6]: Active; inhibition [7]: Dose-dependent effect; inhibition [8]: Dose-dependent effect; Activity [9]: Active
3 | CCCCC1(O)NC(=O)[C@H]2O[C@H]21 (stereo partly drawn) |  | inactive | inactive | 
4 | CCCCCCCCCCC(=O)[C@H]1O[C@H]1C(N)=O | Toxic |  |  | Activity [12]: inactive; Activity [13]: inactive
5 | CCCCC(=O)[C@H]1O[C@H]1C(=O)N(C)C |  | inactive | inactive | 
6 | CCCC[C@]1(OC)NC(=O)[C@@H]2O[C@@H]21 |  | inactive | inactive | 
7 | CCCC[C@@]1(O)NC(=O)[C@@H]2O[C@@H]21 | Toxic | Active | Active | Activity [6]: inactive; Activity [14]: Active; Activity [15]: inactive
8 | CCCC[C@@H](O)[C@H]1O[C@H]1C(N)=O |  | inactive | inactive | 
9 | CCCCC(=O)CCC(N)=O |  | inactive | inactive | 
10 | C/C=C/C/C=C/CCC(=O)[C@H]1O[C@H]1C(N)=O [CERULENIN] | Toxic |  |  | inhibition [7]: Dose-dependent effect; inhibition [8]: Dose-dependent effect; Activity [9]: Active
